Source: ChEMBL document CHEMBL4513216, “Probing the Open Global Health Chemical Diversity Library for Multistage-Active Starting Points for Next-Generation Antimalarials” (ACS Infect Dis, 2020)

Experiment: Toxicity liver stage against HepG2, at 10uM
Assay type: cell-based
Design: test concentration 10 uM, cell line HepG2-A16-CD81EGFP
Details: human, HepG2-A16-CD81EGFP cells; read-out: INHIBITION
Outline: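 Uninfected HepG2-A16-CD81EGFP cells, 3 × 10^3 per well, 1536-well, plated on prespotted compound at 10 μM final, parasite-free screening media added to match infected plates; puromycin 10 μM positive, DMSO 0.5% negative; run in parallel with 48 h PbLuc assay at 37 °C, 5% CO2; viability by CellTiter-Glo luminescence, normalized to controls.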

Compound | cytotoxicity at 10 µM [%]
CN(C)C(=O)NCc1nnc2n1CCN(Cc1cccs1)C2 | -150
CN1CC(=O)N(c2cccc(F)c2)CC12CCN(Cc1ccco1)C2 (stereo not given) | 4.06
CCc1cnc2c(c1Nc1ccncc1)c(=O)n(C)c(=O)n2C | 1.86
Cn1ccnc1CN1CCC2(CC1)CN(CC1CC1)C(=O)CO2 | 1.7
COCCNC(=O)c1cc(OC)c2ccoc2c1 | -2.49
CCS(=O)(=O)N1CCN(C(=O)c2ccc(Cn3cc(Br)cn3)cc2)CC1 | -2.61
Cc1ncc(CNC(=O)c2nn(C)c3c2CS(=O)(=O)CC3)s1 | -2.44
Cc1cc(C(=O)N2CCOCC2c2nc(C)c[nH]2)nc(O)n1 (stereo not given) | 2.85
CCCN1CCCC(O)(c2nc(C)c(COc3ccccc3)s2)CC1 (stereo not given) | 2.27
CCn1ncc(C(=O)NCCc2nc(-c3ccncc3)n[nH]2)c1C | 6.87
CC(=O)N1CC(c2n[nH]c3ncccc23)C1 | 19.5
CC(C)c1nccn1-c1cncc(C2CCCN2Cc2cccnc2)n1 (stereo not given) | -6.27
COCCN1C(=O)CO[C@H]2CN(Cc3cccc(OC)c3F)C[C@@H]21 | -0.0572
Cc1nc(NC2CCCC2)cc(C2CCN2C(=O)c2ccccn2)n1 (stereo not given) | -4.39
CS(=O)(=O)c1snnc1C1CCN(Cc2ccc3nccnc3c2)CC1 | -6.14
CN1CCc2nc(C3CCCN(C(=O)CC4CCCCC4)C3)ncc2C1 (stereo not given) | -8.36
CC(=O)Nc1nc(C2CCN(C(C)=O)CC2)cs1 | 4.3
COCCCS(=O)(=O)N1CCN(C(C)(C)CO)CC1 | -6.46
CN1CCC(N(Cc2ccco2)S(=O)(=O)c2ccc(Cl)cc2)CC1 | -1.1
Cc1ccc(CN(c2cc(C)nc3nc(C(F)(F)F)nn23)C2CC2)cc1 | -4.12
CC(C)Cc1cc(C(=O)N2CCCN(c3cccnn3)CC2)[nH]n1 | -10.5
Cn1ccnc1C(=O)NCCS(=O)(=O)c1ccc(C(C)(C)C)cc1 | 3.62

Compound | cytotoxicity at 10 µM [%]
COc1ccc(C(=O)NS(=O)(=O)c2cc(Cl)sc2Cl)cc1OC(F)F | -4.73
Cc1nc(CN2CCCC2Cn2cccn2)nc2ccccc12 (stereo not given) | -51.7
Cc1ccccc1C1(C(=O)N2CCOC(C)C2)CCOCC1 (stereo not given) | 5.33
COC(=O)C1CCN(C(=O)NCC(C)Cc2cccs2)CC1 (stereo not given) | -7.33
COCCCN(CCOC)C(=O)Nc1ccc(Br)cc1 | 6.66
Cc1nnc(CN2CCC(Oc3ccc(F)cc3)CC2)o1 | -11.8
O=C(NCC1CC1)C1CSCN1S(=O)(=O)c1cc(F)cc(F)c1 (stereo not given) | 6.35
FC(F)(F)c1c[nH]c(C2CCN(c3ncccn3)CC2)n1 | -5.1
CS(=O)(=O)NCCN1CCOC2(CCc3ccccc32)C1 (stereo not given) | -9.63
CCc1nc(C2CCCN2c2ncc(Br)cn2)no1 (stereo not given) | -0.36
CCc1nnc2n1CC(CNc1cnc3ccccc3n1)CC2 (stereo not given) | -37.4
CCOCCCC(=O)NCC(c1ccccc1)N1CCc2sccc2C1 (stereo not given) | 2.69
CN(Cc1ccc(Cl)s1)C(=O)CN1CC(n2cccn2)C1 | -6.88
CSc1ccc(OCCN2CCC(n3cncn3)CC2)cc1 | -12.6
N#Cc1ccsc1N1CCC(Sc2ncc[nH]2)C1=O (stereo not given) | 2.72
Cc1cc(N2CCC(NC(C)Cc3ccsc3)CC2)nc(C)n1 (stereo not given) | -7.73
COCCCN(C)c1ncccc1I | 2.28
CC(NCCN1CCC(N(C)C)CC1)c1ccc(Cl)s1 (stereo not given) | 25.9
CN1CC(C(=O)NCCc2ccc3c(c2)OCCO3)CC1=O (stereo not given) | 5.51
CN(CCc1ccccc1)c1cnn(C)c(=O)c1Br | -7.22
COc1ccccc1CN(C)c1nc2c(cnn2C)c(=O)[nH]1 | 40.6
Cc1cc(CCC(=O)N2CCOCC2)ccc1Br | 12.5

Compound | cytotoxicity at 10 µM [%]
Cc1cnn(CC2CN(CCN3CCCC3=O)CCO2)c1 (stereo not given) | -9.7
CCc1noc(C(C)N(C)CC(=O)Nc2ccc(C)cc2)n1 (stereo not given) | -6.42
O=C(Cc1ccccc1F)N1CCN(C(=O)c2cccc(F)c2)CC1 | 7.7
CNc1cc(N2CCCC2CNCc2c[nH]nc2C(C)(C)C)ncn1 (stereo not given) | 7.91
COCCN1C(=O)CC(c2cccnc2)C12CCN(C)CC2 (stereo not given) | -97.6
c1cc(CN2CC[C@@H]3CN(c4cncnc4)C[C@@H]3C2)ccn1 | -116
CC(C)OC[C@H]1CCC[C@]12CN(C(=O)C1CCOCC1)CCO2 | -99.1
Cc1cn2c(=O)c(-c3ccnc(N[C@@H](C)CO)n3)cnc2s1 | -13.7
Cc1[nH]c2ccccc2c1-c1ccnc(NC[C@H](O)CO)n1 | 8.9
CCOC(=O)CCCNc1nc(C(C)(C)C)nc2c1cnn2C | -0.627
Cc1cccnc1CC(C)Nc1ncc(C)c(N(C)C)n1 (stereo not given) | 12.1
Cc1cc(C)n(C2CN(C(=O)CN3C(=O)CSc4ccccc43)C2)n1 | -6.53
CCn1nc(C)c(CN2CCC(c3ccc(C(=O)O)cc3)C2)c1C (stereo not given) | 4.22
Cc1ccccc1C(C(=O)NCCN1CCC(CO)CC1)N(C)C (stereo not given) | -4.5
COCc1cc(CN(C)C(C(=O)O)c2cc(C)c(OC)c(C)c2)n[nH]1 (stereo not given) | 1.07
CN(C)C(C(=O)N1CC(c2ccccn2)C1)c1ccc2c(c1)OCO2 (stereo not given) | 10.6
COC(=O)[C@]12CNC[C@H]1CN(Cc1nc(C)c[nH]1)C2 | 6.01
CCc1cc(N(C)Cc2nonc2C)nc(N2CCOCC2)n1 | -8.07
O=C(c1cn(CC(=O)N2CCCCCC2)c2ccccc12)C1CC1 | 13.6
Cc1ccc2oc(=O)n(CCC(=O)N3CCN(C)C(=O)C3)c2c1 | -15.6
CCCc1nc(C)cc(N2Cc3cnn(CCO)c3C2)n1 | -129
O=C(c1cccc(CO)n1)N1CCCC1c1nc2cc(F)ccc2[nH]1 (stereo not given) | -1.26

Compound | cytotoxicity at 10 µM [%]
CC(c1ccc(C(=O)NCCc2nc(N)cc(O)n2)o1)N1CCCCC1 (stereo not given) | -8.9
O=C1NC[C@@]2(C(=O)O)CN(Cc3cccc(Oc4ccccc4)c3)C[C@@H]12 | -5.65
COC1CCCN(c2nc(C)nc3c2CCN(Cc2ccco2)CC3)C1 (stereo not given) | 2.02
COc1ccc(N(c2ccc(C)cc2)c2ccc(C(=O)O)s2)cc1 | -3.75
Cc1nc(C2CCCN2CC(=O)Nc2c(C)n[nH]c2C)no1 (stereo not given) | 1.65
Cc1nnc(CN(C)C2CCCN(Cc3noc(C4CC4)n3)C2)o1 (stereo not given) | -2.51
Cn1ccnc1CN1CCCN(C(=O)c2ccc3ccccc3c2)CC1 | -8.66
CC(NC(=O)NCC1(c2ccc(Cl)cc2)CC1)c1nncn1C (stereo not given) | -3.25
COc1ccccc1C1(C(=O)NCCN2CCCCC2)CCOCC1 | -10.3
Cc1cnn(CCNCc2csc(-c3ncccn3)n2)c1 | -7.48
Cc1noc(CN2CCCC(Cn3nc(C)nc3C)C2)n1 (stereo not given) | -5.04
Cc1ccc(NC2CCN(C(=O)Cc3ccc(C)s3)CC2)nn1 | -3.75
Cc1nc(C)n(CC2CCCN2c2ncnc3ccsc23)n1 (stereo not given) | 7.61
OCCn1nccc1C1CCN(CCCOc2ccc(F)cc2)CC1 | -4.3
CCOc1ncccc1NC(=O)N1CCc2ccccc2C1 | -8.62
CC(=O)N1CCC(CN2CCN(Cc3nccn3C)C(C)C2)CC1 (stereo not given) | -15.4
Cc1ccc(-c2nnc(CN3CCc4cnc(C)nc4C3)o2)cc1 | -6.95
CCc1ccc(CCC(=O)N2CCOCC2c2ncon2)cc1 (stereo not given) | -3.78
Cc1cccc(-c2ccc(C(=O)NCC3CCOC3)c(=O)[nH]2)c1 (stereo not given) | -9.66
Cc1nn(C)c(N(C)C)c1CNCCNS(C)(=O)=O | -5.05
CCn1ccnc1CN1CCCN(C(=O)c2cccc(C#N)c2)CC1 | -12.2
COCC(c1cccc(C(F)(F)F)c1)N(C)C(=O)c1ccncc1 (stereo not given) | -14.6

Compound | cytotoxicity at 10 µM [%]
Cc1noc(C)c1CC(=O)OCC(=O)N1CCc2sccc2C1 | -0.361
CCc1cc(C)c(C(=O)N2CCCC2CC(=O)c2cnn(C)c2)o1 (stereo not given) | 5.22
O=C(CCc1cccs1)N1CCC(N2CCNC2=O)CC1 | 5.37
c1cnnc(N2CCCC(NCc3ccc(-n4cccn4)cc3)C2)c1 (stereo not given) | 0.241
Cc1oc(-c2ccco2)nc1CC(=O)N1CCN(CC(C)(C)O)CC1 | 0.626
O=C(c1cc[nH]n1)N1CCC(Nc2cccnn2)CC1 | -0.529
CCN1CCCc2cc(-c3cncn3C(C)CN3CCOCC3)ccc21 (stereo not given) | 12.6
CN(C)CCN(C(=O)Cc1ccc2c(c1)OCCO2)C1CCN(C)CC1 | 2.16
O[C@]1(c2ccccn2)CC[C@@H]2CN(Cc3cccc4ncccc34)C[C@@H]21 | -2.09
CC(=O)N1CC(=O)N(c2ccccc2)CC12CCN(CC1CC1)C2 (stereo not given) | 4.45
Cc1ccc(C(=O)N2C[C@H]3CCCC(OCc4cccnc4)[C@H]3C2)cn1 (stereo not given in full) | 4.93
N#Cc1ccc(N2CCC3(CCC(=O)N3Cc3cccnc3)CC2)nc1 | -112
CN1CCN(Cc2cn3c(n2)CN(Cc2cccc(F)c2)CC3)CC1 | -125
CC(C)c1nn(C)c(Cl)c1CNCc1ccc2c(c1)OCO2 | -1.77
CN(C)CCN1C(=O)C2(CCN(CC3CC3)CC2)c2ccccc21 | -120
Cc1nc(CN2CCOCC3(CCN(c4ncccn4)CC3)C2)cs1 | 14.9
Cc1noc([C@H]2C[C@@H]3CCN(CC4CCOCC4)C[C@H]3O2)n1 | -103
c1ccc(O[C@@H]2CN(Cc3nccs3)[C@@H]3CCCO[C@@H]32)nc1 | -8.52
Cn1ccc(CN2CCCC23CCN(Cc2nccn2C)CC3)n1 | -109
O=C(NCC1CC2(CO1)CN(Cc1cccs1)C2)C1CCC1 (stereo not given) | -94.1
O=C(COC[C@@]12CCC[C@@H]1CN(C1CCC1)C2)N1CCCC1 | -110
O=C(c1cccc(O)c1)N1CCC2(CCN2c2ncccn2)C1 (stereo not given) | -139
